# Calls of active or inactive are those of the source. No cut-off for these calls is given here.
# Experiments:
# [1] = system: CNE-2; test: Antitumor activity against human CNE-2 cells xenografted in nu/nu mouse assessed as induction of tumor size shrinkage at 1 mg/kg, ip for 32 days; type: functional, organism-based; settings: time 32.0 day
# [2] = Binding affinity to HSP90-alpha T184G mutant (unknown origin) expressed in Escherichia coli BL21 by SPR assay; parameters: species or system Homo sapiens
# Method in brief: (§1)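 SPR on a Biacore T200 at 25 °C with running buffer PBST (PBS pH 7.4, 0.005% Tween-20). Protein at 20 μg/mL in 10 mM sodium acetate pH 5.0 was immobilized on a CM5 chip, which was equilibrated overnight in PBST. Inhibitor serially diluted from 10 μM was injected at 30 μL/min with 120 s contact and 120 s dissociation.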
# [3] = molecular target: T1, Heat shock protein HSP 90-alpha (Homo sapiens, UniProt P07900); test: Inhibition of HSP90-alpha (unknown origin) expressed in Escherichia coli BL21 assessed as reduction in ATPase activity in presence of PEP, NADH and ATP by pyruvate kinase/lactic dehydrogenase based coupled enzyme assay
# [4] = molecular target: T1, Heat shock protein HSP 90-alpha; test: Inhibition of HSP90-alpha in human CNE-2 cells assessed as reduction in PKB protein levels at 70 nM incubated for 24 hrs in presence of HSP90-beta siRNA by immunoblot analysis; type: cell-based
# [5] = system: CNE-2; test: Induction of apoptosis in human CNE-2 cells assessed as late apoptosis cells level at 70 nM incubated for 12 hrs by Annexin-V/FITC staining based FACS analysis (reference value: 2.18%); type: cell-based; settings: cne-2, 12 h, 0.07 µM
# [6] = system: CNE-2; test: Induction of apoptosis in human CNE-2 cells assessed as early apoptosis cells level at 200 nM incubated for 12 hrs by Annexin-V/FITC staining based FACS analysis (reference value: 1.45%); type: cell-based; settings: cne-2, 12 h, 0.2 µM
# [7] = system: CNE-2; test: Induction of apoptosis in human CNE-2 cells assessed as necrosis cells level at 100 nM incubated for 12 hrs by Annexin-V/FITC staining based FACS analysis (reference value: 1.45%); type: cell-based; settings: cne-2, 12 h, 0.1 µM
# [8] = Half life in Kunming mouse at 2 mg/kg, iv measured up to 6 hrs by HPLC analysis; type: ADME, organism-based; settings: in vivo
# Method in brief: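 Male Kunming mice, 9–11 weeks old, about 23 g, four per group, were given a single 2 mg/kg dose intravenously or orally. Blood was sampled at 0, 10, 15, 30 min and 1, 2, 4, 6 h. For each sample, 40 μL plasma was deproteinized with 200 μL acetonitrile and centrifuged 10 min at 12 000 rpm before analysis.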
# [9] = molecular target: T1, Heat shock protein HSP 90-alpha; test: Inhibition of HSP90-alpha in human CNE-2 cells assessed as reduction in PKB protein levels at 70 nM incubated for 24 hrs in presence of HSP90-alpha siRNA by immunoblot analysis; type: cell-based
# Method in brief: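 CNE2 cells were transiently transfected with Hsp90 siRNA (siHsp90-1 or siHsp90-2) at 150 nM final using Lipofectamine 2000. They were then incubated with inhibitor for 24 h and immunoblotted: RIPA lysis, 8–12% SDS-PAGE, PVDF, overnight primary antibodies, HRP secondaries, chemiluminescence, actin as loading control.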
# [10] = molecular target: Heat shock protein HSP 90-beta (Homo sapiens, UniProt P08238); test: Inhibition of HSP90-beta (unknown origin) expressed in Escherichia coli BL21 assessed as reduction in ATPase activity in presence of PEP, NADH and ATP by pyruvate kinase/lactic dehydrogenase based coupled enzyme assay
# Heat shock protein HSP 90-beta, sequence (P08238 whole entry): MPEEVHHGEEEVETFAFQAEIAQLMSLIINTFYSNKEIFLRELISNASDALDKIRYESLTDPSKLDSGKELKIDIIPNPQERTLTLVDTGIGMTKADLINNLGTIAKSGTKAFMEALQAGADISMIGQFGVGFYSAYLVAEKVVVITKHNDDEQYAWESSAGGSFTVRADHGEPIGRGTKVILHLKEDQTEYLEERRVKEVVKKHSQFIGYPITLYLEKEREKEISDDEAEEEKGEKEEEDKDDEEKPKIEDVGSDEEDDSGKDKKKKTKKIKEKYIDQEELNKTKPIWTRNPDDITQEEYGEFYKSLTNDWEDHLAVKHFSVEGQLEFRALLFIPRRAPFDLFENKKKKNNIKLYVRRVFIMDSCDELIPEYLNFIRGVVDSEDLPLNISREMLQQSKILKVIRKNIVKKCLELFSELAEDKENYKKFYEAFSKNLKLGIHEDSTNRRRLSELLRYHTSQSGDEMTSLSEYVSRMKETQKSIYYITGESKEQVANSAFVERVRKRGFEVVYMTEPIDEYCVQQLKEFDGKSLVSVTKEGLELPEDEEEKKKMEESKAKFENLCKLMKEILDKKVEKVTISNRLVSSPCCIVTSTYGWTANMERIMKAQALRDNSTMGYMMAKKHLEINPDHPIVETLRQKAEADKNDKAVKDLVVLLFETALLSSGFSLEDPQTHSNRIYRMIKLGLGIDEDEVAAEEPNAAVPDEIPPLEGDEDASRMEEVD
# [11] = system: CNE-2; test: Induction of apoptosis in human CNE-2 cells assessed as viable cells level at 20 nM incubated for 12 hrs by Annexin-V/FITC staining based FACS analysis (reference value: 96.7%); type: cell-based; settings: read-out: Activity
# Method in brief: (§2)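 CNE2 cells (RPMI 1640 with 10% FBS) were seeded at 5 × 10⁴ cells per well. After 24 h they were treated with compound in 0.05% DMSO for 12 h. Cells were then washed twice with PBS, pelleted, and stained in binding buffer with Annexin V-FITC and PI for flow cytometry.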
# [12] = system: CNE2 (Homo sapiens); test: Induction of apoptosis in human CNE2 cells at 70 nM incubated for 12 hrs in presence of HSP90-beta siRNA by Annexin-V/FITC staining based FACS analysis; settings: cne2, 12 h, 0.07 µM
# [13] = system: CNE-2; test: Induction of apoptosis in human CNE-2 cells assessed as Bcl-XL degradation at 20 to 500 nM incubated for 24 hrs by immunoblot analysis; type: functional, cell-based; settings: dose 20-500 nM
# Method in brief: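 CNE2 cells (RPMI 1640, 10% FBS, 37 °C, 5% CO₂) were incubated with inhibitor for 24 h, then lysed in RIPA buffer on ice for 30 min. Lysates were run on 8–12% SDS-PAGE and transferred to PVDF. Membranes were blocked with 5% milk and probed with primary antibodies overnight, then HRP secondaries. Detection was by chemiluminescence with actin as loading control.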
# [14] = system: CNE-2; test: Induction of apoptosis in human CNE-2 cells assessed as early apoptosis cells level at 70 nM incubated for 12 hrs by Annexin-V/FITC staining based FACS analysis (reference value: 3.1%); type: cell-based; settings: cne-2, 12 h, 0.07 µM
# [15] = system: CNE-2; test: Induction of apoptosis in human CNE-2 cells assessed as late apoptosis cells level at 20 nM incubated for 12 hrs by Annexin-V/FITC staining based FACS analysis (reference value: 1.45%); type: cell-based; settings: cne-2, 12 h, 0.02 µM
# [16] = system: CNE-2; test: Induction of apoptosis in human CNE-2 cells assessed as viable cells level at 70 nM incubated for 12 hrs by Annexin-V/FITC staining based FACS analysis (reference value: 93.2%); type: cell-based; settings: read-out: Activity; method in brief: as §2
# [17] = system: HEK-293T; test: Cytotoxicity in HEK293T cells assessed as reduction in cell viability up to 20 uM incubated for 48 hrs by MTT assay; type: cell-based; settings: human
# [18] = system: CNE-2; test: Induction of apoptosis in human CNE-2 cells assessed as necrosis cells level at 500 nM incubated for 12 hrs by Annexin-V/FITC staining based FACS analysis (reference value: 1.45%); type: cell-based; settings: cne-2, 12 h, 0.5 µM
# [19] = system: CNE2 (Homo sapiens); test: Induction of apoptosis in human CNE2 cells at 70 nM incubated for 12 hrs in presence of HSP90-alpha siRNA by Annexin-V/FITC staining based FACS analysis; settings: cne2, 12 h, 0.07 µM
# [20] = Binding affinity to HSP90-alpha L107G mutant (unknown origin) expressed in Escherichia coli BL21 by SPR assay; parameters: species or system Homo sapiens; method in brief: as §1
# [21] = system: CNE-2; test: Induction of apoptosis in human CNE-2 cells assessed as late apoptosis cells level at 200 nM incubated for 12 hrs by Annexin-V/FITC staining based FACS analysis (reference value: 1.45%); type: cell-based; settings: cne-2, 12 h, 0.2 µM
# [22] = system: CNE-2; test: Induction of apoptosis in human CNE-2 cells assessed as viable cells level at 50 nM incubated for 12 hrs by Annexin-V/FITC staining based FACS analysis (reference value: 96.7%); type: cell-based; settings: read-out: Activity; method in brief: as §2
structure (smiles),measurement,setting,value
CC(C)(C)c1ccc(Cn2cc(-c3cc(O)c(O)c(O)c3)nn2)cc1,Activity,[1],Active
same,Kd,[2],81.4 µM
same,IC50,[3],0.16 µM
same,inhibition,[4],inactive
same,Activity,[5],9.56%
same,Activity,[6],13%
same,Activity,[7],0.57%
same,half-life,[8],1.1 h
same,inhibition,[9],inactive
same,IC50,[10],0.18 µM
same,viability at 0.02 µM,[11],93.6%
same,Activity,[12],Non-Toxic
same,Activity,[13],Active
same,Activity,[14],13.7%
same,Activity,[15],2.19%
same,viability at 0.07 µM,[16],75%
same,Activity,[17],Non-Toxic
same,Activity,[18],0.96%
same,Activity,[19],Non-Toxic
same,Kd,[20],29.1 µM
same,Activity,[21],11.6%
same,viability at 0.05 µM,[22],77.2%

# — ChEMBL document CHEMBL4706684, “Discovering High Potent Hsp90 Inhibitors as Antinasopharyngeal Carcinoma Agents through Fragment Assembling Approach” (J Med Chem, 2021)
